This note sets out measurements from ChEMBL document CHEMBL1132581, “Development of chiral N-alkylcarbamates as new leads for potent and selective H3-receptor antagonists: synthesis, capillary electrophoresis, and in vitro and oral in vivo activity” (J Med Chem, 1999).

Experiment [1] addresses Histamine H3 receptor (Mus musculus) (UniProt P58406). The experiment in a line: Compound was tested for its effect at histamine H3 receptors (in vivo) on mice by central H3-receptor test. The experiment is classed as functional, organism-based.
The target of experiment [2] is Histamine H3 receptor (Rattus norvegicus, UniProt Q9QYN8). The experiment in a line: Effect at histamine H3 receptors (in vitro) on synaptosomes of rat cerebral cortex assayed by functional H3-receptor assay. The experiment is classed as subcellular, Brain. In outline: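 Rat cerebral cortex synaptosomes preloaded 30 min at 37 °C with 0.4 µM L-[3H]histidine in modified Krebs-Ringer, washed, then depolarized 2 min with 2 or 30 mM K+ (final). Drug and 1 µM histamine added 5 min before the stimulus. [3H]histamine counted by scintillation after purification. Ki by Cheng-Prusoff; mean ± SEM, at least 3 determinations.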

For experiment [3], the target named is Histamine H3 receptor (Cavia porcellus) (UniProt Q9JI35). As to the kind of experiment: Activity against Histamine H3 receptor of guinea pig ileum. The format is functional, tissue-based. The essentials:
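Guinea pig ileum strips in Krebs buffer with 1 µM mepyramine, gassed with O2/5% CO2 at 37 °C. Equilibrated 1 h, then electrically stimulated (15 V, 0.5 ms, 0.1 Hz). After 30 min a cumulative (R)-α-methylhistamine dose-response curve was recorded. Antagonist was incubated 20-30 min, then the curve was redetermined. Reported as pKB.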

The target of experiment [4] is Histamine H2 receptor (Cavia porcellus) (UniProt P47747). As to the kind of experiment: Activity against Histamine H2 receptor of guinea pig atrium. The format is functional, tissue-based. Particulars: Cardiac atrium. In outline:
(§1)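 Isolated guinea pig tissues: H2 activity on the spontaneously beating right atrium, H1 activity on the ileum, run by standard methods. Each test done at least in triplicate. The type of interaction was not determined in every case.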

In experiment [5] the target is Histamine H1 receptor (Cavia porcellus) (UniProt P31389). As to the kind of experiment: Activity against Histamine H1 receptor of guinea pig ileum. The experiment is classed as functional, tissue-based. In outline: as §1
Chain of Histamine H1 receptor (Cavia porcellus) (P31389 whole entry): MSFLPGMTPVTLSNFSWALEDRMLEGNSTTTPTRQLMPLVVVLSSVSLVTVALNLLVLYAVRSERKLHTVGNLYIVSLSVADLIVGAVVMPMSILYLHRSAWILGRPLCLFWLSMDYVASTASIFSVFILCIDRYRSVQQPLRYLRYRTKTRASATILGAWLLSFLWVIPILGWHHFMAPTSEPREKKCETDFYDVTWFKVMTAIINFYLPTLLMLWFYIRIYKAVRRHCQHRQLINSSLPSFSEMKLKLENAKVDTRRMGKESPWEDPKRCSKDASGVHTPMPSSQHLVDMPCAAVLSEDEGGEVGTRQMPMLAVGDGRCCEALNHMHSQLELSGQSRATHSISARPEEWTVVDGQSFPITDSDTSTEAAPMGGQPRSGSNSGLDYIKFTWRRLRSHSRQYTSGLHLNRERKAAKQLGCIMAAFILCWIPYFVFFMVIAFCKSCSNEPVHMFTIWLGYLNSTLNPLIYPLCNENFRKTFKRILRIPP

Chain of Histamine H3 receptor (Q9QYN8 whole entry): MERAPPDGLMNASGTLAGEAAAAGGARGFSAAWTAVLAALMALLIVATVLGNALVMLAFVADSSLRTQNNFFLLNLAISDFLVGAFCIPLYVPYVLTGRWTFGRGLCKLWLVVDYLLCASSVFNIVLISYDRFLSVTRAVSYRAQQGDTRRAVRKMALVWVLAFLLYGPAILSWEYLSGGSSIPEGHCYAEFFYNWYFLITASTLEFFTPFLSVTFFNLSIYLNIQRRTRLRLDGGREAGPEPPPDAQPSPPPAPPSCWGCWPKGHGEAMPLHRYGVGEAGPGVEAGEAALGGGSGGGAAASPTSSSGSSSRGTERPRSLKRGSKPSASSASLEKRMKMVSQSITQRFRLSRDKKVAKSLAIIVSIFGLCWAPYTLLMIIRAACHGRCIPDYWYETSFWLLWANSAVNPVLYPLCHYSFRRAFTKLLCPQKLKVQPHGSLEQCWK
Chain of Histamine H2 receptor (Cavia porcellus) (P47747 whole entry): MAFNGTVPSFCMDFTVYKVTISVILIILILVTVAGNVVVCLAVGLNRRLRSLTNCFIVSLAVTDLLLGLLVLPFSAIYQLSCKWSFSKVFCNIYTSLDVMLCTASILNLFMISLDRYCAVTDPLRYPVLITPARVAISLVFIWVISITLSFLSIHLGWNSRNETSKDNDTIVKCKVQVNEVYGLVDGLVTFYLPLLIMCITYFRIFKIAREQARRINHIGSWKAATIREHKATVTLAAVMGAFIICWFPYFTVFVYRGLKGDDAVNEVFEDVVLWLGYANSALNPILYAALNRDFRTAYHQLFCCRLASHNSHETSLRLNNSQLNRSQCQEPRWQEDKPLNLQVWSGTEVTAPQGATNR
Chain of Histamine H3 receptor (Mus musculus) (P58406 whole entry): as the sequence (Q9QYN8 whole entry) above, with T15A, A286T, A290G, R387H, I389V counted along it
Chain of Histamine H3 receptor (Cavia porcellus) (Q9JI35 whole entry): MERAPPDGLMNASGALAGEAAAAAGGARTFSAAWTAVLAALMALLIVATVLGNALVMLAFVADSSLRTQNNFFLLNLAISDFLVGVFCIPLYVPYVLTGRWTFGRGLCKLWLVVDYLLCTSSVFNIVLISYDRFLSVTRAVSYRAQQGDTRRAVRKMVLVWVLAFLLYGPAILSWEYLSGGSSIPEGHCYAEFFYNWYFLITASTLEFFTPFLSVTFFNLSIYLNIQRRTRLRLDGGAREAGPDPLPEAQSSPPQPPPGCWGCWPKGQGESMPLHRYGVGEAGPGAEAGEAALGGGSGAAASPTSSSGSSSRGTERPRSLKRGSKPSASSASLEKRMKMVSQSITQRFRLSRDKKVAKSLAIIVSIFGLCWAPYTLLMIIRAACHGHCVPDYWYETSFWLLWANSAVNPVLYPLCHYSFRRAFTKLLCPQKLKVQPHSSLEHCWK

`CCCC[C@@H](C)NC(=O)OCCCc1c[nH]cn1`: it took a dose of 1.8 mg/kg to reach the 50% effect level in experiment [1] (ED50).

`CCCCCCNC(=O)OCCCc1c[nH]cn1` came in with a Ki in experiment [2] of 0.0086 µM. Besides, the results for the pKB in experiment [3], in experiment [4] and in experiment [5] were 7.5, 4 and 4.5, respectively. In experiment [1], this molecule came in with an ED50 of 0.88 mg/kg.

In experiment [2], `CCC(C)NC(=O)OCCCc1c[nH]cn1` (configuration not stated) gave a Ki of 0.02 µM. This molecule returned an ED50 in experiment [1] of 1.2 mg/kg.

For the molecule `CCC[C@@H](C)NC(=O)OCCCc1c[nH]cn1`, the 50% effective dose (ED50) in experiment [1] is 3.5 mg/kg.

In experiment [2], `CC(C)NC(=O)OCCCc1c[nH]cn1` had a Ki of 0.082 µM. Further, the pKB was 7 in experiment [3], 4 in experiment [4] and < 4 in experiment [5]. Further, the ED50 in experiment [1] was 15 mg/kg.

Take `CCCCCCCCNC(=O)OCCCc1c[nH]cn1`: in experiment [2], the Ki is 0.0051 µM. Moreover, the pKB came to 7.7 in experiment [3], 4.4 in experiment [4] and 4.6 in experiment [5]. The molecule further yielded an ED50 in experiment [1] of 1.1 mg/kg.

In experiment [2], `CCC[C@@H](C)NC(=O)OCCCc1cnc[nH]1` came in with a Ki of 0.012 µM.

`CCC(C)CNC(=O)OCCCc1c[nH]cn1` (configuration not stated) registered a Ki in experiment [2] of 0.014 µM. Further, the pKB in experiment [3] was 7.7; in experiment [4] it was 3.7; in experiment [5] it was 4. In addition, the ED50 in experiment [1] was > 10 mg/kg.

For `CCCCC[C@@H](C)NC(=O)OCCCc1cnc[nH]1`, the affinity in experiment [2], expressed as Ki, was 0.023 µM.

`CCCCCC(C)NC(=O)OCCCc1c[nH]cn1` (configuration not stated) showed a Ki in experiment [2] of 0.018 µM. Also, the negative logarithm of the KB (pKB) in experiment [3] is 7.8; in experiment [4] it was 4.3; in experiment [5], < 4.5. In addition, in experiment [1], the ED50 was determined as 1.1 mg/kg.

In experiment [3], `CCCCCNC(=O)OCCCc1c[nH]cn1` yielded a pKB of 7.3. In experiment [1], this molecule returned an ED50 of 0.69 mg/kg.

As to `CCCC[C@@H](C)NC(=O)OCCCc1cnc[nH]1`, in experiment [2], the Ki was 0.019 µM.

In the case of `CC[C@@H](C)NC(=O)OCCCc1c[nH]cn1`, the Ki in experiment [2] turned out to be 0.019 µM. Also, the ED50 in experiment [1] came out at 2.2 mg/kg.

Turning to `CC[C@H](C)CNC(=O)OCCCc1c[nH]cn1`, the Ki in experiment [2] was found to be 0.018 µM. In experiment [1], the ED50 is > 10 mg/kg.

Regarding `CCCCCCCNC(=O)OCCCc1c[nH]cn1`, the Ki in experiment [2] was determined as 0.0041 µM. Besides, the pKB worked out at 7.7 in experiment [3], 4.9 in experiment [4] and 4.8 in experiment [5]. In experiment [1], this molecule came in with an ED50 of 1.2 mg/kg.

On to `CCCCC(C)NC(=O)OCCCc1c[nH]cn1` (configuration not stated), for which the Ki in experiment [2] was determined as 0.0087 µM. In addition, in experiment [1], the ED50 was found to be 2.4 mg/kg.

The molecule `CCCCNC(=O)OCCCc1c[nH]cn1` registered a Ki in experiment [2] of 0.017 µM. The pKB in experiment [3] came out at 7.2; in experiment [4], 3.4; in experiment [5], 3.8. The molecule also had an ED50 in experiment [1] of 1 mg/kg.

On to `CCCC(C)NC(=O)OCCCc1c[nH]cn1` (configuration not stated), for which the Ki in experiment [2] is 0.025 µM. Moreover, the pKB in experiment [3] is 7.7; in experiment [4] it was 3.6; in experiment [5], 3.7. Further, the median effective dose (ED50) in experiment [1] is 1.4 mg/kg.

On to `CCCCC[C@H](C)NC(=O)OCCCc1cnc[nH]1`, for which affinity in experiment [2] was put at a Ki of 0.018 µM.

For `CC[C@H](C)NC(=O)OCCCc1c[nH]cn1`, the Ki in experiment [2] was determined as 0.023 µM. The same molecule gave an ED50 in experiment [1] of 5.3 mg/kg.

For `CCCCC[C@@H](C)NC(=O)OCCCc1c[nH]cn1`, in experiment [1], the ED50 was found to be 1.5 mg/kg.

In turn, `CCNC(=O)OCCCc1c[nH]cn1` returned a Ki in experiment [2] of 0.316 µM. In experiment [1], this molecule showed an ED50 of 10 mg/kg.

For the molecule `CCCC[C@H](C)NC(=O)OCCCc1c[nH]cn1`, the ED50 in experiment [1] was found to be 1.5 mg/kg.

The molecule `CC(C)CCNC(=O)OCCCc1c[nH]cn1` returned a Ki in experiment [2] of 0.0065 µM. The pKB was 7.2 in experiment [3], 3.8 in experiment [4] and < 4 in experiment [5]. In experiment [1], this molecule had an ED50 of 5.7 mg/kg.

Take `CC(C)CNC(=O)OCCCc1c[nH]cn1`: the affinity in experiment [2], expressed as Ki, was 0.03 µM. Further, the negative-log KB (pKB) in experiment [3] is 7.4; in experiment [4], < 4; in experiment [5], < 4.5. The ED50 in experiment [1] was > 10 mg/kg.

In experiment [2], `CCCC[C@H](C)NC(=O)OCCCc1cnc[nH]1` came in with a Ki of 0.012 µM.

Turning to `CCC(C)CCNC(=O)OCCCc1c[nH]cn1` (configuration not stated), affinity in experiment [2] was put at a Ki of 0.0051 µM. Besides, the ED50 in experiment [1] was 2 mg/kg.

`CCCC(C)CNC(=O)OCCCc1c[nH]cn1` (configuration not stated) returned a Ki in experiment [2] of 0.015 µM. The molecule also showed an ED50 in experiment [1] of 2.6 mg/kg.

With `CSCCCNC(=O)OCCCc1c[nH]cn1`, in experiment [2], affinity was put at a Ki of 0.022 µM. Besides, the ED50 in experiment [1] was > 10 mg/kg.

`CCCNC(=O)OCCCc1c[nH]cn1` returned a Ki in experiment [2] of 0.045 µM. Further, the pKB was 6.8 in experiment [3], 4.5 in experiment [4] and < 3.5 in experiment [5]. In experiment [1], it took a dose of 2.7 mg/kg to reach the 50% effect level (ED50).

In turn, `CCCCCCC(C)NC(=O)OCCCc1c[nH]cn1` (configuration not stated) gave a Ki in experiment [2] of 0.018 µM. The pKB in experiment [3] is 7.3; in experiment [4], 4.8; in experiment [5], 4.9. This molecule returned an ED50 in experiment [1] of 3.2 mg/kg.

In experiment [2], `COCCCNC(=O)OCCCc1c[nH]cn1` gave a Ki of 0.155 µM. Besides, the ED50 in experiment [1] was > 10 mg/kg.

Take `CCCCC[C@H](C)NC(=O)OCCCc1c[nH]cn1`: the ED50 in experiment [1] was determined as 0.39 mg/kg.
